Assay outcomes (PubChem)
CHT PAM: human CHT allosteric activation; Q9GZV3; CHT-expressing cells, membrane potential dye, choline EC20; stronger effect = higher value; LV-AA mutant CHT in HEK293 cells; B-score at 10 µM; actives 0.49% (n = 310,000);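 active means initial fluorescence not abnormally high and integrated response B-score, plate-corrected, over 3 SD above library mean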
TNAP inh hiacc: blocks human TNAP under high phosphate acceptor concentration. P05186. purified TNAP, CDP-star luminescence, 1 M DEA. inhibition, % at 20 µM. actives 0.03% (n = 200,000);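 active means over 50% inhibition of tissue-nonspecific alkaline phosphatase at 20 µM in the single-dose screen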;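 further: plate controls were DMSO wells for no effect and EDTA-quenched wells as full inhibition for full effect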
Target sequence (P05186 whole entry, looked up): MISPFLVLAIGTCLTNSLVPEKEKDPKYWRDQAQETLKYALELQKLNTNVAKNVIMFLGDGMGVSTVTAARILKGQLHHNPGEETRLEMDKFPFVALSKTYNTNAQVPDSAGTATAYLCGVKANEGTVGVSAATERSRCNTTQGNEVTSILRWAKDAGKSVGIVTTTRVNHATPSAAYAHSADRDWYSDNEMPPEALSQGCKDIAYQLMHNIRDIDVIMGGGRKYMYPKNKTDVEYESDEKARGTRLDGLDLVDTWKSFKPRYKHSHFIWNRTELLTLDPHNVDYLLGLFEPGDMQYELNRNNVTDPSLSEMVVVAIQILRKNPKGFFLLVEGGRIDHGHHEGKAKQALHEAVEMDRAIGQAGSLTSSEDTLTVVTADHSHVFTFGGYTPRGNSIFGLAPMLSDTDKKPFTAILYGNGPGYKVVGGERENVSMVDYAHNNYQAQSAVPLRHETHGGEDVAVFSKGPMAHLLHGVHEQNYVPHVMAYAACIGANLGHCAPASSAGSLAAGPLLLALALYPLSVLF
CHT block: inhibits the human high affinity choline transporter; Q9GZV3; CHT-expressing cells, membrane potential dye, choline response; stronger effect = lower value; B-score at 10 µM; actives 0.86% (n = 310,000);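 active means B-score over 3 SD under the library average, and starting fluorescence ratio not unusually high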;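 further: choline stimulus applied at its EC90 after an EC20 pre-addition; B-score computed on integrated fluorescence ratio after choline addition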
TNAP inh no acc: blocks human TNAP activity with no phosphate acceptor present; purified TNAP, CDP-star luminescence, 30 min; inhibition, % at 20 µM; actives 0.26% (n = 200,000);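 active means tissue-nonspecific alkaline phosphatase inhibition above about 50% at 20 µM in the single-dose screen, limit read from the data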;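 further: 0% = DMSO negative control and 100% = EDTA positive control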
ABCB6 inh MLPCN: blocks the human ABCB6 transporter; Q9NP58; K562-ABCB6 porphyrin accumulation, flow cytometry, 1 h; stronger effect = lower value; fluorescence ratio to DMSO, % at 10 µM; actives 0.19% (n = 360,000); AID 602162;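 active means fluorescence ratio to DMSO below 75%, the collection mean minus 3 SD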;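 further: signal is porphyrin accumulated inside mitochondria; 100% equals median channel fluorescence of DMSO control wells; lower ratio means ABCB6 inhibition with less porphyrin fluorescence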
TNAP act hi DEA: increases human TNAP activity under high phosphate acceptor concentration; purified TNAP, CDP-star luminescence, 1 M DEA, 30 min; stronger effect = higher value; 0 = EDTA background, 1 = DMSO-only activity; activation factor at 20 µM; 200,000 tested, under 10 active;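 active means activation factor at least 2 at 20 µM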
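Test system – human TNAP · Doses – 20 µM single point · Incubation – 30 min, room temperature · Signal – luminescent substrate turnover signal · Read-out basis – activation factor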
ABCB6 inh CP1: blocks the human ABCB6 transporter. shares compounds with ABCB6 inh MLPCN. ratio response (% of DMSO), % at 10 µM. 700 tested, under 10 active. K562-ABCB6 porphyrin accumulation, flow cytometry, 1 h; stronger effect = lower value;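 active means repeat-averaged ratio response below 75% of DMSO, the collection mean minus 3 SD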;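 further: median porphyrin fluorescence at 575 nm with 488 nm excitation from mitochondria; lower ratio means less porphyrin signal so ABCB6 inhibition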
* = called active by the depositor. Compounds with a hit are over-represented: about 1.4% of the library has one in this group of screens.

`Cc1ccc(C)c(Cn2nnc3c(=O)[nH]c(C4CCN(C(=O)c5ccco5)CC4)nc32)c1` gave CHT PAM inactive, CHT block inactive, ABCB6 inh MLPCN 102.0 and ABCB6 inh CP1 102.0.
Screening O=c1c(C(c2ccc(Br)cc2)c2c(O)nc3n(c2=O)CCS3)c(O)nc2n1CCS2 returned CHT PAM inactive, CHT block inactive, ABCB6 inh MLPCN 74.0* and ABCB6 inh CP1 102.0.
O=C(CC(c1ccc(F)cc1)c1ccco1)N1CCOCC1 (configuration not stated) was read as CHT PAM inactive, TNAP inh hiacc 2.5, CHT block inactive, TNAP inh no acc -7.9, ABCB6 inh MLPCN 72.0*, TNAP act hi DEA 1 and ABCB6 inh CP1 101.0.
CCc1ccc(C(=O)COC(=O)c2ccc(Cl)nc2)cc1 was read as CHT PAM inactive, TNAP inh hiacc -3.8, CHT block inactive, TNAP inh no acc -12.5, ABCB6 inh MLPCN 100.0 and TNAP act hi DEA 1.
For COCCn1c(SCC(=O)Nc2cc(C)on2)nc2c(c1=O)SC(C)C2 (configuration not stated) the results were CHT PAM inactive, CHT block inactive and ABCB6 inh MLPCN 87.0.
Screening O=C(NCCC1=CCCCC1)c1ccc(Cl)c(S(=O)(=O)N2CCCCC2)c1 returned CHT PAM inactive, CHT block inactive and ABCB6 inh MLPCN 86.0.
Screening O=C(Oc1ccc(/C=N/n2cnnc2)cc1)c1cccc([N+](=O)[O-])c1 returned CHT PAM inactive, TNAP inh hiacc -2.3, CHT block inactive, TNAP inh no acc -10.1, ABCB6 inh MLPCN 73.0*, TNAP act hi DEA 1 and ABCB6 inh CP1 99.0.
O=[N+]([O-])c1ccc(Nc2ccc(F)cc2)cc1 was read as CHT PAM inactive, CHT block inactive and ABCB6 inh MLPCN 98.0.
For COC/C=C/C1=CC2=CC(=O)C(C)(OC(=O)c3cnc4ccccc4n3)C(=O)C2=CN1C1CCCC1 (configuration not stated) the results were CHT PAM inactive and CHT block inactive.
Screening COc1cc([N+](=O)[O-])c(C(=O)N2CCOCC2)c([N+](=O)[O-])c1 returned CHT PAM inactive, TNAP inh hiacc -1.7, CHT block inactive, TNAP inh no acc -4.9, ABCB6 inh MLPCN 98.0 and TNAP act hi DEA 1.
Screening Cc1ccc(NC(=O)CC2SCCNC2=O)cc1Cl (configuration not stated) returned CHT PAM inactive, TNAP inh hiacc -5.2, CHT block inactive, TNAP inh no acc -14.7, ABCB6 inh MLPCN 67.0*, TNAP act hi DEA 1.1 and ABCB6 inh CP1 100.0.
For Cc1ccc(C(=O)Nn2cnnc2)cc1Cl the results were CHT PAM inactive, CHT block inactive and ABCB6 inh MLPCN 97.0.
`O=C(c1ccco1)N1CCC(c2nc3c(nnn3Cc3ccccc3Cl)c(=O)[nH]2)CC1` gave CHT PAM inactive, CHT block inactive, ABCB6 inh MLPCN 97.0 and ABCB6 inh CP1 96.0.
For Cc1noc(C)c1COC(=O)c1csc2c1CCC(C)C2 (configuration not stated) the results were ABCB6 inh MLPCN 94.0.
CN(C)c1ccc(NC(=O)CN2CCN(S(=O)(=O)c3cc(Cl)ccc3Cl)CC2)cc1 was read as CHT PAM inactive, TNAP inh hiacc -4.2, CHT block inactive, TNAP inh no acc -7.2, ABCB6 inh MLPCN 89.0 and TNAP act hi DEA 1.
For COc1ccc(CCNC(=O)c2ccc([N+](=O)[O-])cc2)cc1 the results were CHT PAM inactive, CHT block inactive and ABCB6 inh MLPCN 93.0.
COc1ccc(CCNC(=O)C2CCCN(C(=O)c3ccc(Cl)cc3)C2)cc1 (configuration not stated) was read as CHT PAM inactive, CHT block inactive, ABCB6 inh MLPCN 73.0* and ABCB6 inh CP1 102.0.
Screening Cc1ccc(NC(=O)COC(=O)CCCC2=NS(=O)(=O)c3ccccc3N2)cc1C returned CHT PAM inactive, CHT block inactive, ABCB6 inh MLPCN 10.0* and ABCB6 inh CP1 99.0.
Screening CC(=O)c1cccc(-c2ccnc3c2CC(C(=O)Nc2cccc(Oc4ccccc4)c2)O3)c1 (configuration not stated) returned ABCB6 inh MLPCN 99.0 and ABCB6 inh CP1 101.0.
For Cc1ccc(/C=N/n2c(C)nnc2C)cc1 the results were CHT PAM inactive, TNAP inh hiacc -4.0, CHT block inactive, TNAP inh no acc -12.7, ABCB6 inh MLPCN 100.0 and TNAP act hi DEA 1.
For Cc1ccc(S(=O)(=O)N2C[C@H]3C(=O)C[C@@H](c4cccc(Cl)c4)N(S(=O)(=O)c4ccc(C)cc4)[C@H]3C[C@H]2c2ccc(Cl)cc2)cc1 the results were ABCB6 inh MLPCN 102.0.
COc1ccc(NC(=O)NC2(C(=O)N3CCN(C)CC3)CCCCC2)cc1 was read as CHT PAM inactive, CHT block inactive and ABCB6 inh MLPCN 92.0.
`COc1ccc(-c2cnc(N)nc2-c2ccc(OC)cc2O)cc1` gave CHT PAM inactive, TNAP inh hiacc -6.0, CHT block inactive, TNAP inh no acc -11.1, ABCB6 inh MLPCN 73.0*, TNAP act hi DEA 1.1 and ABCB6 inh CP1 98.0.
`Nc1c(-c2ccccc2)c(CSc2nc3ccccc3[nH]2)nn1-c1cccc(Cl)c1` gave CHT PAM inactive, TNAP inh hiacc -0.7, CHT block inactive, TNAP inh no acc -76.7, ABCB6 inh MLPCN 101.0 and TNAP act hi DEA 1.
`CCN1CCN(c2cc(C)c3cc(NC(=S)N4CCN(c5ccccc5F)CC4)ccc3n2)CC1` gave CHT PAM inactive, TNAP inh hiacc -6.1, CHT block inactive, TNAP inh no acc -15.7, ABCB6 inh MLPCN 92.0 and TNAP act hi DEA 1.1.
Cc1ccccc1CN1C(=O)[C@H]2Cc3c([nH]c4ccccc34)C(C)(C)N2C1=O was read as CHT PAM inactive, CHT block inactive and ABCB6 inh MLPCN 101.0.
